An excerpt weighted towards active compounds, which were near 0.77% of everything screened.
hIAP block – blocks human intestinal alkaline phosphatase; P09923; purified IAP, CDP-Star luminescence, 30 min; inhibition, % at 10 µM; 330,000 tested, 0.12% active; AID 2544;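 active means inhibition reaching a set limit with compound at 10 µM in the primary screen, cut at about 35% in these data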;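 further: plate controls were DMSO wells with enzyme for no effect and no-enzyme buffer wells for full effect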
Target sequence (P09923 whole entry, looked up): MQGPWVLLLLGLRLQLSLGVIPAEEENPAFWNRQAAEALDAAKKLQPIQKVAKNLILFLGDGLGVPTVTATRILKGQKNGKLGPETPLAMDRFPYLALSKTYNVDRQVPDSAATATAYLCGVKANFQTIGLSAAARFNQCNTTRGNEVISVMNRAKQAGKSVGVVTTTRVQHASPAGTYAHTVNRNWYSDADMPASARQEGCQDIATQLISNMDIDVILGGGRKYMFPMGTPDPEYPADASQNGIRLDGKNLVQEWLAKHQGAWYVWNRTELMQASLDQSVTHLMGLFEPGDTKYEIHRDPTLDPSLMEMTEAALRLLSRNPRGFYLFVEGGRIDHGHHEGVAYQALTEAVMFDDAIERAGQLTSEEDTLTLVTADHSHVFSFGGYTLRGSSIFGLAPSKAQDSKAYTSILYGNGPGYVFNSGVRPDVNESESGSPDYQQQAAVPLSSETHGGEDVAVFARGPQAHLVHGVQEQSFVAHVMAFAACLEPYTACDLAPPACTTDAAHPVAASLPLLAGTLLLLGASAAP
hIAP activ – human IAP activation | activation factor at 10 µM | AID 2524 | P09923 | purified human IAP, CDP-Star luminescence, 30 min; active compounds read high; 1 = vehicle-only enzyme, 0 = enzyme-free background | 330,000 tested, 0.16% active;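 active means activation factor of the enzyme at least 2-fold when tested at 20 µM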
mIAP activ – mouse IAP activation | activation factor at 10 µM | muIAP, CDP-Star luminescence, 30 min; active compounds read high; 1 = vehicle-only enzyme signal, 0 = enzyme-free wells | 330,000 tested, 0.24% active;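 active means activation factor of at least 2 at 20 µM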
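System: mouse IAP enzyme. Reagent: CDP-Star chemiluminescent phosphatase substrate. Benchmarks: DMSO wells, no-enzyme wells. Times: 30 min enzyme-substrate-compound incubation at room temperature. Detection: luminescence from enzymatic CDP-Star hydrolysis. Doses: test compounds delivered from DMSO solution.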
bIAP inhibitor – intestinal alkaline phosphatase (bovine) inhibition. AID 1019. purified bovine IAP, CDP-star luminescence, 30 min. inhibition, % at 20 µM. 190,000 tested, under 10 active;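 active means over 50% inhibition of intestinal alkaline phosphatase at 20 µM in the single-dose screen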
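System: purified bovine intestinal alkaline phosphatase (IAP) enzyme; Input: IAP diluted 1/65,000,000 in the well; Measured by: CDP-star luminescence signal; Compound dosing: 20 µM single dose; Incubation: 30 min reaction at room temperature.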
bIAP activator – increases bovine intestinal alkaline phosphatase activity | purified bovine IAP, CDP-star luminescence, 30 min; active compounds read high; fold of DMSO-control signal, blank-subtracted | activation factor at 20 µM | 200,000 tested, 0.17% active;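 active means activation factor of 2 or more at 20 µM, a signal rise over negative controls twice the positive control's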
mIAP block – blocks mouse intestinal alkaline phosphatase; purified mouse IAP, CDP-Star luminescence, 30 min; inhibition, % at 10 µM; 330,000 tested, 0.2% active; AID 2806;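 active means inhibition of at least 40% at 10 µM in the primary screen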;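 further: plate controls were DMSO with enzyme for no effect and no enzyme wells for full effect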
* = called active by the depositor.

`Cn1c(CN2CCCC2)nc2cc(NC(=O)Nc3ccccc3)ccc21` gave hIAP block 0.8, hIAP activ 0.992, mIAP activ 1.26, bIAP inhibitor -131.1, bIAP activator 2.3* and mIAP block -26.5.
Screening S=C(Nc1ccc(Oc2ccc(NC(=S)NC3CCCCC3)cc2)cc1)NC1CCCCC1 returned hIAP block 1.7, hIAP activ 0.983, mIAP activ 2.42*, bIAP inhibitor -38.9, bIAP activator 1.4 and mIAP block -142.4.
For COc1ccc(NC(=O)Nc2ccc3c(c2)C(=O)N([C@@H](C)CO)C[C@@H](C)[C@@H](CN(C)S(=O)(=O)c2cccs2)O3)cc1 the results were hIAP block 2.2, hIAP activ 0.978, mIAP activ 3.14* and mIAP block -214.2.
`CCN(CC)S(=O)(=O)c1ccc(C)c(NC(=S)NNC(=O)C2CC2)c1` gave hIAP block -67.6, hIAP activ 1.68, mIAP activ 0.931, bIAP inhibitor -2.9, bIAP activator 1 and mIAP block 6.9.
`COc1ccc(C(=O)NNC(=S)NC(=O)C(C)(C)C)cc1` gave hIAP block -108.9, hIAP activ 2.09*, mIAP activ 1.06, bIAP inhibitor -70.6, bIAP activator 1.7 and mIAP block -6.4.
For O=C(NN1C(=O)/C(=C/C=C/c2ccccc2)SC1=S)c1ccncc1 the results were hIAP block 2.6, hIAP activ 0.974, mIAP activ 0.795, bIAP inhibitor -7.0, bIAP activator 1.1 and mIAP block 20.5.
For COC(=O)c1ccc(C(=O)Nc2ccc(C(C)C)cc2N)cc1 the results were hIAP block 1.3, hIAP activ 0.987, mIAP activ 0.95, bIAP inhibitor -18.3, bIAP activator 1.2 and mIAP block 5.0.
For CCCc1cc(=O)[nH]c(SCC(=O)N2CCCCCC2)n1 the results were hIAP block 6.5, hIAP activ 0.935, mIAP activ 0.972 and mIAP block 2.8.
CC1(C)Oc2ccc3ccc(=O)oc3c2/C(=C/N)C1=O was read as hIAP block -23.4, hIAP activ 1.23, mIAP activ 0.929, bIAP inhibitor 3.0, bIAP activator 1 and mIAP block 7.1.
`CCc1ccc(NC(=S)NC2CC3CCCC(C2)N3Cc2cccs2)cc1` (configuration not stated) gave hIAP block -50.1, hIAP activ 1.5, mIAP activ 5.7*, bIAP inhibitor -56.2, bIAP activator 1.6 and mIAP block -469.8.
For CC1CCCC(NC(=S)Nc2cccc(S(=O)(=O)N(C)C)c2)C1C (configuration not stated) the results were hIAP block -23.4, hIAP activ 1.23, mIAP activ 4.92*, bIAP inhibitor 4.3, bIAP activator 1 and mIAP block -392.3.
Screening O=C(O)CCC1c2cc3c4cc2OC2Oc5cc6c(cc51)C(CCC(=O)O)c1cc5c7cc1OC(O6)c1cc6cc(c1)Oc1cc(cc(C(=O)O)c1)Oc1cc8cc(c1)C(Oc1cc(c(cc1C5CCC(=O)O)C3CCC(=O)O)OC(O4)c1cc(cc(c1)Oc1cc(cc(C(=O)O)c1)O8)Oc1cc(cc(C(=O)O)c1)Oc1cc(cc2c1)Oc1cc(cc(C(=O)O)c1)O6)O7 (configuration not stated) returned hIAP block 8.9, hIAP activ 1.08, mIAP activ 0.967 and mIAP block 48.5*.
For O=C(NC1CCN(Cc2ccc(Cl)cc2)CC1)c1cn(-c2ccccc2)nc1-c1cccnc1 the results were hIAP block 2.7, hIAP activ 0.973, mIAP activ 2.27* and mIAP block -126.9.
For COc1cc2c(cc1OC)C(C(=O)Nc1ccc3c(c1)OCCO3)C1c3ccccc3CCN1C2=O (configuration not stated) the results were hIAP block 4.7, hIAP activ 0.953, mIAP activ 1.94, bIAP inhibitor -145.9, bIAP activator 2.5* and mIAP block -94.3.
For CC(C)c1nnc(SCC(=O)Nc2ccc3c(c2)OCCO3)n1C the results were hIAP block 10.7, hIAP activ 0.893, mIAP activ 1.02 and mIAP block -2.0.
Screening COc1cc(NC(=O)CSc2ncnc3sc4c(c23)CCCC4)c(C(=O)O)cc1OC returned hIAP block 13.9, hIAP activ 0.861, mIAP activ 0.943 and mIAP block 5.7.
Screening CCCCCCOc1ccc(C(=O)NCCCn2ccnc2)cc1 returned hIAP block -36.8, hIAP activ 1.37, mIAP activ 1.17, bIAP inhibitor -100.9, bIAP activator 2* and mIAP block -16.9.
For CCOC(=O)C1=C(c2ccccc2)N=c2s/c(=C\c3cccc(O)c3)c(=O)n2C1c1cccs1 (configuration not stated) the results were hIAP block 19.8, hIAP activ 0.802, mIAP activ 0.924, bIAP inhibitor -1.3, bIAP activator 1 and mIAP block 7.6.
CC(C)CCOc1ccc(C(=O)NCC(c2ccco2)N(C)C)cc1 (configuration not stated) was read as hIAP block 2.6, hIAP activ 0.974, mIAP activ 1.04 and mIAP block -3.8.
Screening Cc1cc2nc(CCN(C(=S)NCC(C)C)C3CCCC3)[nH]c2cc1C returned hIAP block 6.6, hIAP activ 0.934, mIAP activ 2.13*, bIAP inhibitor -81.3, bIAP activator 1.8 and mIAP block -113.0.
For COc1ccc(Cl)cc1-c1n[nH]c(=S)n1Cc1ccccc1 the results were hIAP block -5.9, hIAP activ 1.06, mIAP activ 0.583 and mIAP block 41.7*.
N#Cc1ccccc1OCC(=O)OCC(=O)Nc1ccc2c(c1)OCO2 was read as hIAP block -14.3, hIAP activ 1.14, mIAP activ 0.915 and mIAP block 8.5.
`O=C(Nc1cccc(C(F)(F)F)c1)NC1CCN(S(=O)(=O)c2ccc(F)cc2)CC1` gave hIAP block 7.2, hIAP activ 0.928, mIAP activ 2.34*, bIAP inhibitor 11.9, bIAP activator 0.9 and mIAP block -133.8.
O=C(Nc1ccccc1)Nc1ccc(Br)c(Cl)c1 was read as hIAP block -28.8, hIAP activ 1.29, mIAP activ 3.34*, bIAP inhibitor 0.1, bIAP activator 1 and mIAP block -234.4.
Screening CCOC(=O)C1CCN(S(=O)(=O)c2ccc3oc(=O)ccc3c2)CC1 returned hIAP block -3.0, hIAP activ 1.03, mIAP activ 1.03 and mIAP block -3.2.
Screening O=C(Nc1cccc(S(=O)(=O)NC2=NCCC2)c1)c1ccc(C(F)(F)F)cc1 returned hIAP block 19.2, hIAP activ 0.808, mIAP activ 0.952 and mIAP block 4.8.
For Cc1cccc(NC(=S)NCC(C)CSc2ccc(Cl)cc2)c1 (configuration not stated) the results were hIAP block -37.5, hIAP activ 1.38, mIAP activ 3.25*, bIAP inhibitor 34.6, bIAP activator 0.7 and mIAP block -224.8.
For Cc1cccc(NC(=S)NCCSc2ccc(Cl)cc2)c1 the results were hIAP block -14.2, hIAP activ 1.14, mIAP activ 2.23*, bIAP inhibitor 40.5, bIAP activator 0.6 and mIAP block -122.9.
COc1ccccc1NC(=O)CCSc1nc(C)cs1 was read as hIAP block -6.3, hIAP activ 1.06, mIAP activ 1.01 and mIAP block -0.7.
`CCc1ccccc1NC(=S)NCCSc1ccc(Cl)cc1` gave hIAP block 19.2, hIAP activ 0.808, mIAP activ 2.02*, bIAP activator 0.5 and mIAP block -102.4.
